Tested on: MS2 coat protein
Assay: apparent Kd, MS2 coat protein; higher = weaker binding; RNA-MaP array; tryptophan 2.4 mM where present
Method in brief: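 In 100 mM Tris-HCl pH 7.5, 80 mM KCl, 4 mM MgCl2, BSA, DTT, yeast tRNA and Tween-20, SNAP-549-labelled MS2 coat protein was titrated from 0.7 or 1.5 nM, doubling to 3 µM, over designs transcribed by stalled E. coli RNA polymerase on Illumina sequencing-chip clusters. This was done first without ligand, then with ligand held constant. After green signal was normalised to red-channel RNA signal and control-cluster median Fmax, the apparent Kd was taken as the median of filtered per-cluster binding-curve fits.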

[1] = designed as: OFF switch for tryptophan, no ligand
[2] = ligand present: tryptophan, designed as: OFF switch for tryptophan
[3] = designed as: ON switch for tryptophan, no ligand
[4] = ligand present: tryptophan, designed as: ON switch for tryptophan

| Sequence | apparent Kd [1] [nM] | apparent Kd [2] [nM] | apparent Kd [3] [nM] | apparent Kd [4] [nM] |
| --- | --- | --- | --- | --- |
| UAUAUAUAUCACUAACUGUUCUUGAGGUCUCGAGGACCGGUACGGCCGCCACUCGUGCCGCCUCACAUGAGGAUCACCCAUGUCC | 53.7 | 57 | – | – |
| AGAUUCGACACGGCCGCCACUUGUGGUGGAUUAUCCAGUGUCGAACAUGAGGAUCACCCAUGUACAAGGACCGGGUGUUGAGUCU | 90.4 | 282 | – | – |
| AUAAAAGGGUUAUAUAGAUUUAGGUCCAGUCGAGGACCGGUACGGCCGCCACUCGUACUGAAAUACAUGAGGAUCACCCAUGUUA | – | – | 21.8 | 22.7 |
| AGCACUGUGACGGCCGCCACUACAUAUAGGGUGGUCAGGUUCAUAAUACAUGAGGAUCACCCAUGUAGGACCGGGUCUCAGUGCA | 12.5 | 14.4 | – | – |
| UAAACUACACAUGAGGAUCACCCAUGUGGCCGAGGACCGGUACGGCCGCCACUCGUGUGUUAAUAAAAGAACCGCAAAGUUCUUU | – | – | 277 | 75.9 |
| GGGUGGUAGGCGGCCGCCACUGAUUUUUAUUUAUAGAUGACAUGAGGAUCACCCAUGUAGAUAUGCAGGACCGGGCCUGUUGUUU | – | – | 19.3 | 17.8 |
| GACCCAUGAGUUGCAAAAGCUCAUGGGUCGCGAGGACCGGUACGGCCGCCACUCGGCUGUACAUGAGGAUCACCCAUGUCAGGGU | – | – | 371 | 529 |
| CGACACAUGAGGAUCACCCAUGUAAUGACGCGAGGACCGGUACGGCCGCCACUCGCAUGCCAAUGAGCGCAUGCGGCCUGGGUAU | 18.1 | 14.5 | – | – |
| UAUCGAGGUACAUGAGGAUCACCCAUGUAUCGAGGACCGGUACGGCCGCCACUCGAUAAUGGCGGAUCGUUAGUCCUCUUCGAUA | 10.7 | 11.4 | – | – |
| GUCCUAAGGUCGGCCGCCACUGUAGAGUGUGAGCCAUCACAUGAGGAUCACCCAUGUUGUUGCUAUAGGACCGGGAUUGUAGGAC | 12 | 16.4 | – | – |
| CCAUAAGUACCGGUCCUCAGAUCCUCAUGACGAGGACCGGUACGGCCGCCACUCGAAACAUGAGGAUCACCCAUGUAAUAAUAUC | 30.6 | 24.6 | – | – |
| UCGUUUUAGUCGGCCGCCACUGAACUCAUGUUCAACAUGAGGAUCACCCAUGUACCUUAUUUUAACAGGACCGGGACGUAAUAGA | 123 | 97.5 | – | – |
| GGUUACUCUACGGCCGCCACUGGGCAUGUAAAUAACAUGAGGAUCACCCAUGUGGAAUAAAAUUACAGGACCGGGUAGUGUAACC | – | – | 254 | 40.2 |
| CUGCUACAUACGGCCGCCACUUUAAACAUGAGGAUCACCCAUGUACGGAAGGGUGGUAAAUGUUAAAGGACCGGGUAUGUAGCAA | 176 | 45.1 | – | – |
| UGUCGGCGAAAGUUGGCGUGUCUUGCUGGUCGAGGACCGGUACGGCCGCCACUCGAUCCUUCGCACAUGAGGAUCACCCAUGUUG | – | – | 25.5 | 28.5 |
| UAAACUACACAUGAGGAUCACCCAUGUGGCCGAGGACCGGUACGGCCGCCACUCGUGUGUUAAUAAAAGAACUGCAAAGUUCCUU | – | – | 295 | 86.1 |
| UCUUUUUUCUUUUCUUCUUUCGGUUCUUUUCGAGGACCGGUACGGCCGCCACUCGAAACAUGAGGAUCACCCAUGUUUUGGUUUU | 11.9 | 17.5 | – | – |
| CGAUAUGGGACGGCCGCCACUAUUAUGUAACAAAAUAAACAUGAGGAUCACCCAUGUACAUGGGAUAGGACCGGGUCCUAUAACG | – | – | 32.4 | 19.9 |
| UAUCUACAUAUAUAGGUUAUUCGAUUAUUUCGAGGACCGGUACGGCCGCCACUCGUUAACAUAUACAUGAGGAUCACCCAUGUUA | – | – | 15.4 | 14.5 |
| AACAUGAGGAUCACCCAUGUCCUCGUGUUCCGAGGACCGGUACGGCCGCCACUCGGUCCUCGCGAGGAUGGUCAAAGACUAUCCA | – | – | 97.4 | 170 |
| UGCUAGUGAUCGGCCGCCACUGGCACCUUGAGGAUCCUGCUAAAGUACAUGAGGAUCACCCAUGUCAGGACCGGGAUCAUCAGUG | 10.4 | 10.5 | – | – |
| AUGGUCGACGAUCUGCGAAAAGCAGAUCGACGAGGACCGGUACGGCCGCCACUCGUGUUCAUUAAACAUGAGGAUCACCCAUGUA | – | – | 48.8 | 21.1 |
| AGACUUCGCAUAGGAAAACUAUGUGAAGUCCGAGGACCGGUACGGCCGCCACUCGUCCUCAACAUGAGGAUCACCCAUGUAAUAA | 21.5 | 27.3 | – | – |
| GUAUUAACAAAAGUUGAUACAGUGGGUGAACGAGGACCGGUACGGCCGCCACUCGGACAUGAGGAUCACCCAUGUCCAUGUGAAA | 17.2 | 27.2 | – | – |
| UCGAAUGCGGCGGCCGCCACUCGCGGAUAACGAUAGCUUAACAUGAGGAUCACCCAUGUGUCAUGGAGGACCGGGCCCAUACCGU | – | – | 22.7 | 21.1 |
| CUAGAUGGAAACGUCUGGACGCACAAGCGACGAGGACCGGUACGGCCGCCACUCGAAGAGUGGUGGACAUGAGGAUCACCCAUGU | – | – | 53.8 | 39.2 |
